Values after ≈ are worked out from the molar mass of the structure shown.
Tests used:
Format in all cases: functional
Candida albicans = test: Antimicrobial activity against Candida albicans after 24 hrs by broth microdilution method
[1] = tested on: Stenotrophomonas maltophilia; test: Antimicrobial activity against Stenotrophomonas maltophilia after 24 hrs by broth microdilution method
Method in brief: (§1)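 MICs determined by two-fold broth microdilution following CLSI guidelines (M100-S22), with compound concentrations of […] in the well. Every well except the blank was inoculated with the test bacterium and incubated at 37 °C for 24 h. MIC was taken as the lowest concentration with no visible growth.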

Acinetobacter baumannii = test: Antimicrobial activity against Acinetobacter baumannii after 24 hrs by broth microdilution method; method in brief: as §1
Escherichia coli = test: Antimicrobial activity against Escherichia coli after 24 hrs by broth microdilution method; method in brief: as §1
Bacillus subtilis = test: Antimicrobial activity against Bacillus subtilis after 24 hrs by broth microdilution method; method in brief: as §1
Staphylococcus aureus = test: Antimicrobial activity against Staphylococcus aureus after 24 hrs by broth microdilution method; method in brief: as §1

SMILES	MIC (Candida albicans)	MIC [1]	MIC (Acinetobacter baumannii)	MIC (Escherichia coli)	MIC (Bacillus subtilis)	MIC (Staphylococcus aureus)
Fc1ccc(Nc2nn3c(-c4ccccc4)nnc3c3ccccc23)cc1	> 128 µg/mL	> 128 µg/mL	> 128 µg/mL	> 128 µg/mL	> 128 µg/mL	16 µg/mL (≈ 45 µM)
Cc1ccc(Nc2nn3c(-c4ccccc4)nnc3c3ccccc23)cc1	> 128 µg/mL	> 128 µg/mL	> 128 µg/mL	> 128 µg/mL	> 128 µg/mL	32 µg/mL (≈ 91.1 µM)
c1ccc(-c2nnc3c4ccccc4c(N4CCNCC4)nn23)cc1	32 µg/mL (≈ 96.9 µM)	32 µg/mL (≈ 96.9 µM)	64 µg/mL (≈ 194 µM)	128 µg/mL (≈ 387 µM)	64 µg/mL (≈ 194 µM)	32 µg/mL (≈ 96.9 µM)
Fc1ccc(Nc2nn3cnnc3c3ccccc23)cc1	> 128 µg/mL	> 128 µg/mL	> 128 µg/mL	> 128 µg/mL	> 128 µg/mL	64 µg/mL (≈ 229 µM)
Clc1ccc(Nc2nn3cnnc3c3ccccc23)cc1	> 128 µg/mL	> 128 µg/mL	> 128 µg/mL	> 128 µg/mL	> 128 µg/mL	32 µg/mL (≈ 108 µM)
COc1ccc(Nc2nn3cnnc3c3ccccc23)cc1	> 128 µg/mL	> 128 µg/mL	> 128 µg/mL	> 128 µg/mL	> 128 µg/mL	128 µg/mL (≈ 439 µM)
Cc1ccc(Nc2nn3cnnc3c3ccccc23)cc1	> 128 µg/mL	> 128 µg/mL	> 128 µg/mL	> 128 µg/mL	> 128 µg/mL	32 µg/mL (≈ 116 µM)
c1ccc2c(c1)c(N1CCNCC1)nn1cnnc21	> 128 µg/mL	> 128 µg/mL	> 128 µg/mL	> 128 µg/mL	> 128 µg/mL	> 128 µg/mL
COc1ccc(Nc2nn3c(C)nnc3c3ccccc23)cc1	> 128 µg/mL	> 128 µg/mL	> 128 µg/mL	> 128 µg/mL	> 128 µg/mL	16 µg/mL (≈ 52.4 µM)
Cc1ccc(Nc2nn3c(C)nnc3c3ccccc23)cc1	> 128 µg/mL	> 128 µg/mL	> 128 µg/mL	> 128 µg/mL	> 128 µg/mL	64 µg/mL (≈ 221 µM)
Cc1nnc2c3ccccc3c(Nc3ccccc3Cl)nn12	> 128 µg/mL	> 128 µg/mL	> 128 µg/mL	> 128 µg/mL	> 128 µg/mL	32 µg/mL (≈ 103 µM)
Cc1nnc2c3ccccc3c(N3CC(C)CC(C)C3)nn12 (stereo not drawn)	> 128 µg/mL	> 128 µg/mL	> 128 µg/mL	> 128 µg/mL	64 µg/mL (≈ 217 µM)	32 µg/mL (≈ 108 µM)
OC(Cn1cncn1)(Cn1cncn1)c1ccc(F)cc1F [FLUCONAZOLE]	1 µg/mL (≈ 3.27 µM)					
C[C@H]1COc2c(N3CCN(C)CC3)c(F)cc3c(=O)c(C(=O)O)cn1c23.C[C@H]1COc2c(N3CCN(C)CC3)c(F)cc3c(=O)c(C(=O)O)cn1c23.O [LEVOFLOXACIN]		0.5 µg/mL	0.25 µg/mL	0.25 µg/mL	1 µg/mL	0.5 µg/mL

— ChEMBL document CHEMBL3112433, “Synthesis and antimicrobial activities of novel 1,2,4-triazolo [3,4-a] phthalazine derivatives” (2014)
